Experiments:
[1] = molecular target: DNA dC->dU-editing enzyme APOBEC-3G (Homo sapiens) (UniProt Q9HC16); assay: Inhibition of Vif-mediated human A3G degradation in HEK-293T cells cotransfected with hA3G and Vif at 20 uM by western blot analysis relative to control; format: cell-based
How it was run: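 293T cells cotransfected with hA3G and Vif expression vectors, then treated with compounds at 20 μM; MG132 proteasome inhibitor as positive control, DMSO-treated cells as comparator for hA3G degradation.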

Hepatitis C virus = assay: Antiviral activity against Hepatitis C virus infected in human Huh7.5 cells assessed as inhibition of viral replication incubated for 72 hrs by qRT-PCR analysis; format: functional, organism-based, Hepacivirus hominis; details: Huh7.5, 72 h
[2] = Selectivity index, ratio of CC50 for cytotoxicity against human Huh7.5 cells to EC50 for antiviral activity against Hepatitis C virus infected in human Huh7.5 cells; format: toxicity, cell-based; details: read-out: Ratio CC50/EC50
Huh-7.5 = assay: (§1) Cytotoxicity against human Huh7.5 cells assessed as inhibition of cell growth measured after 96 hrs by MTT assay; format: toxicity, cell-based; details: huh-7.5, 96 h
How it was run: (§2)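 Huh7.5 cells in DMEM with 10% heat-inactivated FBS, seeded at 3.0 × 10⁴ cells/cm²; after 24 h, fresh medium with compound added (DMSO stocks, eight 1:5 serial dilutions).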

[3] = as §1; format: toxicity, cell-based, Huh-7.5; details: Huh7.5 cells; how it was run: as §2
[4] = Aqueous Solubility of compound at pH 7 measured after 10 mins by HPLC-UV analysis; format: physicochemical; details: buffer
[5] = Acute toxicity in ip dosed Kunming mouse assessed as lethal dose measured after 7 days; format: organism-based; details: in vivo, 168 h, time 7 day
How it was run: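 Single intraperitoneal dose at 50, 100, 150 or 200 mg/kg, n = 6 per group. Animals watched closely for 7 days. Median lethal dose (LD₅₀) estimated from deaths across the dose groups.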

Chain of DNA dC->dU-editing enzyme APOBEC-3G (Homo sapiens) (Q9HC16 whole entry): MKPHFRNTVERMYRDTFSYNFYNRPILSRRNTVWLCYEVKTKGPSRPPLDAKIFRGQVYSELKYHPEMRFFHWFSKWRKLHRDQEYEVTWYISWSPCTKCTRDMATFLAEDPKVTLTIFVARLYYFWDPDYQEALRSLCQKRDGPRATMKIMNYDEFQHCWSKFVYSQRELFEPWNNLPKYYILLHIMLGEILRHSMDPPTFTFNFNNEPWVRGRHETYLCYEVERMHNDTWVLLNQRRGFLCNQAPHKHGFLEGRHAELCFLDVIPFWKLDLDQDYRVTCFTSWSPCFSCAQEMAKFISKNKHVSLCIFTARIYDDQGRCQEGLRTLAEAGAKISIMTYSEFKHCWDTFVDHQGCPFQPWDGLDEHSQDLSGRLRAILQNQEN

Row | Compound | inhibition [1] [%] | EC50 (Hepatitis C virus) [µM] | selectivity ratio [2] | CC50 (Huh-7.5) [µM] | CC50 at 96 h [3] [µM] | solubility at 10 min [4] [µg/mL] | LD50 [5] [mg/kg]
1 | COc1ccc(NC(=O)c2ccc(OCCCCl)c([N+](=O)[O-])c2)cc1 | < 25 | 2.39 | 17 | 39.7 | – | – | –
2 | CN1CCN(Cc2ccc(NC(=O)c3ccc(OCCCl)c([N+](=O)[O-])c3)cc2C(F)(F)F)CC1 | – | 0.044 | 204 | 9.04 | – | – | –
3 | CC(C)Oc1ccc(C(=O)Nc2ccc(N(C)C)cc2)cc1N | – | 7.41 | 10 | 72.1 | – | – | –
4 | CN1CCN(Cc2ccc(NC(=O)c3ccc(OCCCCCCl)c([N+](=O)[O-])c3)cc2C(F)(F)F)CC1 | – | 0.06 | 36 | 2.14 | – | – | –
5 | CCC[C@H](NC(=O)[C@@H]1[C@H]2CCC[C@H]2CN1C(=O)[C@@H](NC(=O)[C@@H](NC(=O)c1cnccn1)C1CCCCC1)C(C)(C)C)C(=O)C(=O)NC1CC1 | – | – | – | 23.7 | – | – | –
6 | CC1CN(Cc2ccc(NC(=O)c3ccc(OCCCCl)c([N+](=O)[O-])c3)cc2C(F)(F)F)CC(C)O1 (configuration not stated) | – | 0.174 | 13.3 | 2.3 | – | – | –
7 | CC1CCN(c2ccc(NC(=O)c3ccc(OCCCCl)c([N+](=O)[O-])c3)cn2)CC1 | – | 0.64 | 14.4 | 9.2 | – | – | –
8 | COc1ccc2c(O[C@@H]3C[C@H]4C(=O)N[C@]5(C(=O)NS(=O)(=O)C6CC6)CC5/C=C\CCCCN(C)C(=O)[C@@H]4C3)cc(-c3nc(C(C)C)cs3)nc2c1C (single isomer, unassigned) | – | 0.008 | 4760 | 38 | – | – | –
9 | CCC(=O)Nc1cc(C(=O)Nc2ccc(N(C)C)cc2)ccc1OC | < 25 | 2.56 | 66 | 171 | – | – | –
10 | CCC(=O)Nc1cc(C(=O)Nc2ccc(-c3cc4ccccc4[nH]3)cc2)ccc1OC | > 50 | 7.41 | 9 | 65.6 | – | – | –
11 | CN1CCN(Cc2ccc(NC(=O)c3ccc(OCCCCCl)c([N+](=O)[O-])c3)cc2C(F)(F)F)CC1 | – | 0.1 | 37 | 3.74 | – | – | –
12 | CCC(=O)Nc1cc(C(=O)Nc2ccc(N3CCN(C)CC3)cc2)ccc1OC | – | > 22.2 | – | > 200 | – | – | –
13 | O=C(Nc1ccc(CN2CCOCC2)c(C(F)(F)F)c1)c1ccc(OCCCCl)c([N+](=O)[O-])c1 | – | 0.315 | 19.3 | 6.1 | – | – | –
14 | CN1CCN(Cc2ccc(NC(=O)c3ccc(OCCCCl)c([N+](=O)[O-])c3)cn2)CC1 | – | 0.083 | 151 | – | 12.6 | – | –
15 | CCOc1ccc(C(=O)Nc2ccc(OC)cc2)cc1NC(=O)CC | 25 | 1.47 | 48 | 73.2 | – | – | –
16 | CCC(=O)Nc1cc(C(=O)Nc2ccc(OC)cc2)ccc1OC(C)C | < 25 | 1.1 | 103 | 113 | – | – | –
17 | CN1CCN(Cc2ccc(NC(=O)c3ccc(OCCCCl)c(N)c3)cc2C(F)(F)F)CC1 | – | 1.18 | 10.9 | 12.9 | – | – | –
18 | CN1CCN(Cc2ccc(NC(=O)c3ccc(OCCCCl)c(Cl)c3)cc2C(F)(F)F)CC1 | – | 0.58 | 7 | 4.1 | – | – | –
19 | COc1ccc(NC(=O)c2ccc(OCCCN3CCN(C)CC3)c([N+](=O)[O-])c2)cc1 | < 25 | – | – | – | – | – | –
20 | CN(C)C1CN(Cc2ccc(NC(=O)c3ccc(OCCCCl)c([N+](=O)[O-])c3)cc2C(F)(F)F)C1 | – | 0.021 | 371 | 7.8 | – | – | –
21 | CN(C)C1CN(Cc2ccc(NC(=O)c3ccc(OCCCl)c([N+](=O)[O-])c3)cc2C(F)(F)F)C1.Cl | – | – | – | – | – | 7800 | –
22 | CCC(=O)Nc1cc(C(=O)Nc2ccc(CN3CCN(C)CC3)cc2)ccc1OC | 25 | > 22.2 | – | > 200 | – | – | –
23 | CN1CCN(Cc2ccc(NC(=O)c3ccc(OCCCCl)c([N+](=O)[O-])c3)cc2C#N)CC1 | – | 0.65 | 23 | 15.5 | – | – | –
24 | COc1ccc(NC(=O)c2ccc(OCCCN(C)C)c(N)c2)cc1 | < 25 | – | – | – | – | – | –
25 | CCC(=O)Nc1cc(C(=O)Nn2c(C)nnc2S)ccc1OC | > 50 | 14.4 | > 14 | > 200 | – | – | –
26 | COc1ccc(C(=O)Nc2ccc(N(C)C)cc2)cc1[N+](=O)[O-] | > 50 | 4.07 | 22 | 88.2 | – | – | –
27 | CCC(=O)Nc1cc(C(=O)Nc2ccc(OC)cc2)ccc1OC | > 50 | 1.3 | 84 | 109 | – | – | –
28 | O=C(Nc1ccc(CN2CC(C(=O)O)C2)c(C(F)(F)F)c1)c1ccc(OCCCCl)c([N+](=O)[O-])c1 | – | 4.72 | > 42 | > 200 | – | – | –

Row | Compound | inhibition [1] [%] | EC50 (Hepatitis C virus) [µM] | selectivity ratio [2] | CC50 (Huh-7.5) [µM] | CC50 at 96 h [3] [µM] | solubility at 10 min [4] [µg/mL] | LD50 [5] [mg/kg]
29 | COc1ccc(NC(=O)c2ccc(OC(C)C)c([N+](=O)[O-])c2)cc1 | < 25 | 2.86 | 8 | 23.4 | – | – | –
30 | CN1CCN(Cc2ccc(NC(=O)c3ccc(OCCCCl)c([N+](=O)[O-])c3)cc2C(F)(F)F)CC1 | – | 0.044 | 154 | 6.8 | – | – | < 100
31 | CN(C)C1CCN(Cc2ccc(NC(=O)c3ccc(OCCCCl)c([N+](=O)[O-])c3)cc2C(F)(F)F)C1 (configuration not stated) | – | 0.051 | 113 | 5.8 | – | – | –
32 | CC(C)Oc1ccc(C(=O)Nc2ccc(N(C)C)cc2)cc1[N+](=O)[O-] | – | 3.1 | 16 | 50 | – | – | –
33 | CCC(=O)Nc1cc(C(=O)Nc2ccc(CN3CCN(C)CC3)c(C(F)(F)F)c2)ccc1OC | > 50 | 1.48 | 24 | 35.3 | – | – | –
34 | CN1CCN(Cc2ccc(NC(=O)c3ccc(OCCCCl)c(S(N)(=O)=O)c3)cc2C(F)(F)F)CC1 | – | 1.14 | 6.2 | 5.47 | – | – | –
35 | COc1ccc(NC(=O)c2ccc(OCCCN3CCN(C)CC3)c(N)c2)cc1 | < 25 | – | – | – | – | – | –
36 | COc1ccc(NC(=O)c2ccc(OCCCN(C)C)c([N+](=O)[O-])c2)cc1 | < 25 | 8.96 | 14 | 126 | – | – | –
37 | CCCOc1ccc(C(=O)Nc2ccc(OC)cc2)cc1NC(=O)CC | 25 | 1.55 | 68 | 106 | – | – | –
38 | CC(C)Oc1ccc(C(=O)Nc2ccc(CN3CCN(C)CC3)c(C(F)(F)F)c2)cc1N | – | 1.32 | 16 | 21.6 | – | – | –
39 | COc1ccc(NC(=O)c2ccc3c(c2)NC(=O)CO3)cc1 | 25 | 7.46 | 10 | 77.3 | – | – | –
40 | CCC(=O)Nc1cc(C(=O)Nc2ccc(OC)cc2)ccc1OCCCN1CCN(C)CC1 | > 50 | 13.5 | 9.4 | 126 | – | – | –
41 | CCC(=O)Nc1cc(C(=O)Nc2ccc(OC)cc2)ccc1OCCCN(C)C | > 50 | > 22.2 | – | 154 | – | – | –
42 | CCC(=O)Nc1cc(C(=O)Nc2ccc(N(C)C)cc2)ccc1OC(C)C | – | 6.03 | 13 | 80.6 | – | – | –
43 | CCC(=O)Nc1cc(C(=O)Nc2ccc(CN3CCN(C)CC3)c(C(F)(F)F)c2)ccc1OCCCCl | – | 0.22 | 36.3 | 7.87 | – | – | –
44 | CCC(=O)Nc1cc(C(=O)Nc2ccc(CN3CCN(C)CC3)c(C(F)(F)F)c2)ccc1OC(C)C | – | 0.3 | 51 | 15.3 | – | – | –
45 | CC(C)Oc1ccc(C(=O)Nc2ccc(CN3CCN(C)CC3)c(C(F)(F)F)c2)cc1NC(=O)C(C)Br (configuration not stated) | – | 0.32 | 27 | 8.7 | – | – | –
46 | CC(C)Oc1ccc(C(=O)Nc2ccc(N(C)C)cc2)cc1NC(=O)C(C)Br (configuration not stated) | – | 4.34 | 2 | 7.9 | – | – | –
47 | CCC(=O)Nc1cc(C(=O)Nc2ccc(OC)cc2)ccc1OCCCN1CCOCC1 | – | > 22.2 | – | 49.2 | – | – | –
48 | COc1ccc(C(=O)Nc2cc(OC)c(OC)c(OC)c2)cc1NC(=O)C(C)Br (configuration not stated) | – | 2.1 | 7 | 15 | – | – | –
49 | CCC(=O)Nc1cc(C(=O)Nc2ccc(OC)cc2)ccc1OCCCCl | – | 7.41 | 21 | 158 | – | – | –
50 | CCCOc1ccc(C(=O)Nc2ccc(OC)cc2)cc1[N+](=O)[O-] | < 25 | – | – | – | – | – | –
51 | CN1CCN(Cc2ccc(NC(=O)c3ccc(OCCCCl)c(C(F)(F)F)c3)cc2C(F)(F)F)CC1 | – | 0.13 | 99.6 | 13.4 | – | – | –
52 | CN1CCN(Cc2ccc(NC(=O)c3ccc(OCCCCl)c(F)c3)cc2C(F)(F)F)CC1 | – | 0.49 | 18.9 | 8.8 | – | – | –
53 | CC(C)Oc1ccc(C(=O)Nc2ccc(CN3CCN(C)CC3)c(C(F)(F)F)c2)cc1[N+](=O)[O-] | < 25 | 0.095 | 39 | 3.5 | – | – | –
54 | COc1ccc(NC(=O)c2ccc3c(c2)NCCO3)cc1 | < 25 | > 22.2 | – | 153 | – | – | –
55 | CN(C)C1CCN(Cc2ccc(NC(=O)c3ccc(OCCCCl)c([N+](=O)[O-])c3)cc2C(F)(F)F)CC1 | – | 0.38 | 14 | 5.5 | – | – | –

— ChEMBL document CHEMBL5046236, “Synthesis and structure-activity relationship study of new biaryl amide derivatives and their inhibitory effects against hepatitis C virus” (Eur J Med Chem, 2022)
